Source: publication PMC3086726 (Nuclear medicine and biology, 2010)
Read-outs that look alike come from different tables or passages of the source.

What was measured:
[1] = format: in vitro ADME; conditions: mouse, serum, pH 7.4
[2] = In vitro stability of 99mTc-cyclized analogues in PBS; format: physicochemical; conditions: pH 7.4, 37 °C
In short: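 Test peptides were labelled with 99mTc by exchange from 99mTc-glucoheptonate (pH 7.9–8.1, 60 °C, 30 min), purified by radio-RP-HPLC, mixed with gentisic acid and evaporated. They were diluted in PBS or 1 mM cysteine, adjusted to pH 7.4 and incubated at 37 °C. Aliquots at 1, 2, 4 and 24 h were analysed by RP-HPLC for % intact. Replicate measurements used radio-TLC on C18 (10% ammonium acetate; 1:1 TFA-water/acetonitrile).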

[3] = set-up: species or system CF-1 mice; conditions: mouse
[4] = Stability of 99mTc-cyclized analogues to cysteine challenge; format: physicochemical; conditions: 10 mM Cys, pH 7.4, 37 °C

^99mTc-Ac-Cys^1,Tyr^3-octreotate [99mTc-2]
percent intact 99mTc-analogue post purification ([1]; 1 h): 96.7 ± 0.8%
percent intact 99mTc-analogue post purification ([1]; 2 h): 97.1 ± 0.7%
percent intact 99mTc-analogue post purification ([1]; 4 h): 97.0 ± 0.2%
percent intact 99mTc-analogue post purification ([1]; 24 h): 94.7 ± 2.4%
percent intact 99mTc-analogue post purification ([2]; 1 h): 98.3 ± 0.5%
percent intact 99mTc-analogue post purification ([2]; 2 h): 98.0 ± 0.2%
percent intact 99mTc-analogue post purification ([2]; 4 h): 97.8 ± 0.9%
percent intact 99mTc-analogue post purification ([2]; 24 h): 94.1 ± 1.4%
In vivo biodistribution, Adrenals ([3]; 150 ug, 1 h): 0.63 ± 0.19 %ID/g
In vivo biodistribution, Blood ([3]; 150 ug, 1 h): 1.38 ± 0.15 %ID/g
In vivo biodistribution, Kidney ([3]; 150 ug, 1 h): 2.97 ± 0.19 %ID/g
In vivo biodistribution, Lg. Int ([3]; 150 ug, 1 h): 0.56 ± 0.04 %ID/g
In vivo biodistribution, Liver ([3]; 150 ug, 1 h): 1.78 ± 0.59 %ID/g
In vivo biodistribution, Muscle ([3]; 150 ug, 1 h): 0.43 ± 0.05 %ID/g
In vivo biodistribution, Pancreas ([3]; 150 ug, 1 h): 0.54 ± 0.10 %ID/g
In vivo biodistribution, Sm. lnt ([3]; 150 ug, 1 h): 24.29 ± 3.21 %ID/g
In vivo biodistribution, Spleen ([3]; 150 ug, 1 h): 0.47 ± 0.07 %ID/g
In vivo biodistribution, Stomach ([3]; 150 ug, 1 h): 5.69 ± 0.45 %ID/g
In vivo biodistribution, Adrenals ([3]; 1 h): 0.36 ± 0.04 %ID/g
In vivo biodistribution, Blood ([3]; 1 h): 0.95 ± 0.12 %ID/g
In vivo biodistribution, Kidney ([3]; 1 h): 2.61 ± 0.64 %ID/g
In vivo biodistribution, Lg. Int ([3]; 1 h): 0.53 ± 0.08 %ID/g
In vivo biodistribution, Liver ([3]; 1 h): 1.60 ± 0.17 %ID/g
In vivo biodistribution, Muscle ([3]; 1 h): 0.26 ± 0.02 %ID/g
In vivo biodistribution, Pancreas ([3]; 1 h): 0.46 ± 0.15 %ID/g
In vivo biodistribution, Sm. lnt ([3]; 1 h): 20.28 ± 3.58 %ID/g
In vivo biodistribution, Spleen ([3]; 1 h): 0.38 ± 0.09 %ID/g
In vivo biodistribution, Stomach ([3]; 1 h): 2.95 ± 1.42 %ID/g
In vivo biodistribution, Adrenals ([3]; 4 h): 0.22 ± 0.07 %ID/g
In vivo biodistribution, Blood ([3]; 4 h): 0.34 ± 0.04 %ID/g
In vivo biodistribution, Kidney ([3]; 4 h): 1.43 ± 0.34 %ID/g
In vivo biodistribution, Lg. Int ([3]; 4 h): 28.18 ± 4.57 %ID/g
In vivo biodistribution, Liver ([3]; 4 h): 0.47 ± 0.15 %ID/g
In vivo biodistribution, Muscle ([3]; 4 h): 0.08 ± 0.04 %ID/g
In vivo biodistribution, Pancreas ([3]; 4 h): 0.15 ± 0.03 %ID/g
In vivo biodistribution, Sm. lnt ([3]; 4 h): 1.94 ± 0.50 %ID/g
In vivo biodistribution, Spleen ([3]; 4 h): 0.12 ± 0.01 %ID/g
In vivo biodistribution, Stomach ([3]; 4 h): 3.88 ± 0.54 %ID/g
In vivo biodistribution, Adrenals ([3]; 24 h): 0.03 ± 0.01 %ID/g
In vivo biodistribution, Blood ([3]; 24 h): 0.06 ± 0.01 %ID/g
In vivo biodistribution, Kidney ([3]; 24 h): 0.48 ± 0.10 %ID/g
In vivo biodistribution, Lg. Int ([3]; 24 h): 1.18 ±0.66 %ID/g
In vivo biodistribution, Liver ([3]; 24 h): 0.11 ± 0.01 %ID/g
In vivo biodistribution, Muscle ([3]; 24 h): 0.01 ± 0.01 %ID/g
In vivo biodistribution, Pancreas ([3]; 24 h): 0.02 ± 0.01 %ID/g
In vivo biodistribution, Sm. lnt ([3]; 24 h): 0.22 ± 0.04 %ID/g
In vivo biodistribution, Spleen ([3]; 24 h): 0.04 ± 0.01 %ID/g
In vivo biodistribution, Stomach ([3]; 24 h): 0.61 ± 0.15 %ID/g
percent intact 99mTc-analogue post purification ([4]; 1 h): 99.4 ± 0.3%
percent intact 99mTc-analogue post purification ([4]; 2 h): 99.1 ± 0.5%
percent intact 99mTc-analogue post purification ([4]; 4 h): 99.3 ± 0.1%
percent intact 99mTc-analogue post purification ([4]; 24 h): 93.3 ± 0.7%
